Active and inactive are the calls of the source.
How the values were obtained:
MV4-11 = experiment: Induction of apoptosis in human MV4-11 cells assessed as decrease in MCL-1 level after 2 hrs by immunoblotting analysis; format: functional, cell-based
Homo sapiens [1] = species on record: Homo sapiens; experiment: Induction of apoptosis in human MEC1 cells assessed as decrease in BCL-2 level up to 3 uM after 2 hrs by immunoblotting analysis; format: functional, cell-based
[2] = Apparent volume of distribution in mouse at 3 mg/kg, iv by LC-MS/MS analysis; format: ADME, organism-based; conditions: in vivo, read-out: Vz
In short: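 Non-compartmental PK. Male SD rats 190-210 g, mice and beagle dogs acclimatized one week, fasted 12 h with water, split into iv and po groups (mice 48, rats 6, dogs 6). iv 3/3/2 mg/kg (mice/rats/dogs); po 10/20/10 mg/kg; vehicle DMSO in 5% glucose water. Blood at 2 or 5 to 720 min; plasma protein-precipitated with methanol, caffeine internal standard, LC-MS/MS.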

[3] = target: Mitogen-activated protein kinase kinase kinase 6 (Homo sapiens) (UniProt O95382); experiment: Binding affinity to wild-type human partial length ASK2 (M278 to R972 residues) expressed in mammalian expression system assessed as remaining unbound target protein level at 1000 nM by Kinomescan method relative to control
In short: (§1)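 KINOMEscan competition binding profile across a panel of 468 kinases and mutants, with the inhibitor tested at a single concentration of 1 μM. Binding is reported as percent of control, meaning signal relative to a DMSO control.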

[4] = target: Aurora kinase B (Homo sapiens) (UniProt Q96GD4); experiment: Binding affinity to wild-type human partial length AURKB (D25 to A303 residues) expressed in mammalian expression system assessed as remaining unbound target protein level at 1000 nM by Kinomescan method relative to control
In short: (§2)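 Profiled in a KINOMEscan binding panel with the inhibitor at a single concentration of 1 μM. Binding to each kinase was read out as percent of control, relative to a DMSO control. Strong binders were defined as those with a percent control value below 1.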

[5] = target: Serine/threonine-protein kinase Chk1 (Homo sapiens) (UniProt O14757); experiment: Binding affinity to wild-type human partial length CHEK1 (M1 to G289 residues) expressed in bacterial expression system assessed as remaining unbound target protein level at 1000 nM by Kinomescan method relative to control; in short: as §1
[6] = target: Epithelial discoidin domain-containing receptor 1 (Homo sapiens) (UniProt Q08345); experiment: Binding affinity to wild-type human partial length DDR1 (R565 to V876 residues) expressed in bacterial expression system assessed as remaining unbound target protein level at 1000 nM by Kinomescan method relative to control
[7] = target: Serine/threonine-protein kinase 17A (Homo sapiens) (UniProt Q9UEE5); experiment: Binding affinity to wild-type human partial length DRAK1 (R32 to E363 residues) expressed in bacterial expression system assessed as remaining unbound target protein level at 1000 nM by Kinomescan method relative to control
[8] = target: Tyrosine-protein kinase Fyn (Homo sapiens) (UniProt P06241); experiment: Binding affinity to wild-type human partial length FYN (T243 to L534 residues) expressed in bacterial expression system assessed as remaining unbound target protein level at 1000 nM by Kinomescan method relative to control
[9] = tested on: Mast/stem cell growth factor receptor Kit (Homo sapiens), P10721 [L576P]; experiment: Binding affinity to human partial length KIT L576P mutant (Y545 to D952 residues) expressed in bacterial expression system assessed as remaining unbound target protein level at 1000 nM by Kinomescan method relative to control
In short: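 KINOMEscan competition-binding profiling across the panel of 468 kinases and mutants, with inhibitor tested at 1 μM. Binding is expressed as percent of control, with DMSO as the reference control.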

[10] = target: Serine/threonine-protein kinase 10 (Homo sapiens) (UniProt O94804); experiment: Binding affinity to wild-type human partial length LOK (E16 to V314 residues) expressed in bacterial expression system assessed as remaining unbound target protein level at 1000 nM by Kinomescan method relative to control
[11] = target: Dual specificity mitogen-activated protein kinase kinase 7 (Homo sapiens) (UniProt O14733); experiment: Binding affinity to wild-type human full length MKK7 (M1 to R419 residues) expressed in mammalian expression system assessed as remaining unbound target protein level at 1000 nM by Kinomescan method relative to control
In short: (§3)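 Single-point competition binding screen across a panel of 468 kinases and mutants, with the inhibitor at 1 μM. Binding is read out as percent of a DMSO control, and targets below 1 percent control were classed as strong binders.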

[12] = target: Serine/threonine-protein kinase 26 (Homo sapiens) (UniProt Q9P289); experiment: Binding affinity to wild-type human full length MST4 (M1 to P416 residues) expressed in mammalian expression system assessed as remaining unbound target protein level at 1000 nM by Kinomescan method relative to control; in short: as §3
[13] = target: Serine/threonine-protein kinase Nek11 (Homo sapiens) (UniProt Q8NG66); experiment: Binding affinity to wild-type human partial length NEK11 (M1 to E313 residues) expressed in mammalian expression system assessed as remaining unbound target protein level at 1000 nM by Kinomescan method relative to control
[14] = target: Mitogen-activated protein kinase 13 (Homo sapiens) (UniProt O15264); experiment: Binding affinity to wild-type human full length p38-delta (M1 to L365 residues) expressed in bacterial expression system assessed as remaining unbound target protein level at 1000 nM by Kinomescan method relative to control; in short: as §2
[15] = target: Serine/threonine-protein kinase pim-2 (Homo sapiens) (UniProt Q9P1W9); experiment: Binding affinity to wild-type human partial length PIM2 (M1 to E291 residues) expressed in bacterial expression system assessed as remaining unbound target protein level at 1000 nM by Kinomescan method relative to control
[16] = target: Serine/threonine-protein kinase RIO3 (Homo sapiens) (UniProt O14730); experiment: Binding affinity to wild-type human full length RIOK3 (M1 to E519 residues) expressed in bacterial expression system assessed as remaining unbound target protein level at 1000 nM by Kinomescan method relative to control; in short: as §1
[17] = target: Dual serine/threonine and tyrosine protein kinase (Homo sapiens) (UniProt Q6XUX3); experiment: Binding affinity to wild-type human full length RIPK5 (M1 to T929 residues) expressed in mammalian expression system assessed as remaining unbound target protein level at 1000 nM by Kinomescan method relative to control; in short: as §1
[18] = target: Serine/threonine-protein kinase TAO1 (Homo sapiens) (UniProt Q7L7X3); experiment: Binding affinity to wild-type human partial length TAOK1 (M1 to A320 residues) expressed in mammalian expression system assessed as remaining unbound target protein level at 1000 nM by Kinomescan method relative to control
[19] = target: NT-3 growth factor receptor (Homo sapiens) (UniProt Q16288); experiment: Binding affinity to wild-type human partial length TRKC (Q531 to G825 residues) expressed in mammalian expression system assessed as remaining unbound target protein level at 1000 nM by Kinomescan method relative to control
Homo sapiens [20] = species on record: Homo sapiens; experiment: Selectivity ratio of IC50 for recombinant GST-tagged human CDK3/cyclin E1 to IC50 for recombinant full length His-tagged human CDK9/CyclinT1

Serine/threonine-protein kinase Nek11 (Homo sapiens), sequence (Q8NG66 whole entry, the tested form may be a part): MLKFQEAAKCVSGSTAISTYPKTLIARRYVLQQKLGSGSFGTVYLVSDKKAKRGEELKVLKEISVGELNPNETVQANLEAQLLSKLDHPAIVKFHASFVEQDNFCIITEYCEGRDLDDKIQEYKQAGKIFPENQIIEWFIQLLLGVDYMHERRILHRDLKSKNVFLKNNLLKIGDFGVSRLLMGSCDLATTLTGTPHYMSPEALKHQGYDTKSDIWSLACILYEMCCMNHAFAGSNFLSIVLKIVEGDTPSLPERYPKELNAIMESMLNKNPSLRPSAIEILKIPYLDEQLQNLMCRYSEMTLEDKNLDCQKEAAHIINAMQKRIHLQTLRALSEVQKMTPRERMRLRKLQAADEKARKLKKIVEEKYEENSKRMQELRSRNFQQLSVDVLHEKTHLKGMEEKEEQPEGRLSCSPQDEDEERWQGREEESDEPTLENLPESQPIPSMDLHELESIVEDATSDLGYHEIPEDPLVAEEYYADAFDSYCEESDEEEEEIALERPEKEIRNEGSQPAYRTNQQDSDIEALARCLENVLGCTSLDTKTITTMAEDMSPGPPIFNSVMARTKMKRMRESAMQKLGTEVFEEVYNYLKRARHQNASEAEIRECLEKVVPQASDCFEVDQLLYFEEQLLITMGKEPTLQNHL
NT-3 growth factor receptor (Homo sapiens), sequence (Q16288 32-839 limits assumed): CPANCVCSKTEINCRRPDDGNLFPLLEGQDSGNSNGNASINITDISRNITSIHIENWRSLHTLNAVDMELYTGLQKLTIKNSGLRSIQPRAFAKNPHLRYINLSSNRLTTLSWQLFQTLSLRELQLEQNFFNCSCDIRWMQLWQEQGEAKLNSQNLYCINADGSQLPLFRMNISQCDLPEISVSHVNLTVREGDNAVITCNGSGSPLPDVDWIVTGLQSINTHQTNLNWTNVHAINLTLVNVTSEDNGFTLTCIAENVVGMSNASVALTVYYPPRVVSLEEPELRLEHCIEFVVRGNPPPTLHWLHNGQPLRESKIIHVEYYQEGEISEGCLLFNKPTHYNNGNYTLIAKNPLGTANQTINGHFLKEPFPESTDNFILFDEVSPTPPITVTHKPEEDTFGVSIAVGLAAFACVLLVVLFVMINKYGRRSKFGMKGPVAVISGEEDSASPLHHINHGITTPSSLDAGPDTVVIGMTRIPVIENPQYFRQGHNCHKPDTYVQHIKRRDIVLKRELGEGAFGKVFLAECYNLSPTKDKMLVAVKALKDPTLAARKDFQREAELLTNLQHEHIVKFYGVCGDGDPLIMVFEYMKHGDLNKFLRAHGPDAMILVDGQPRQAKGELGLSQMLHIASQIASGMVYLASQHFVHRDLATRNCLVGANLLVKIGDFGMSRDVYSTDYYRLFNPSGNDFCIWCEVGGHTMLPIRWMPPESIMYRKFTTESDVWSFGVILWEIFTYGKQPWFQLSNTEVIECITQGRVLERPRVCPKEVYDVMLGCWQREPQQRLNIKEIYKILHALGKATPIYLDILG
Serine/threonine-protein kinase 10 (Homo sapiens), sequence (O94804 whole entry, looked up, the tested form may be a part): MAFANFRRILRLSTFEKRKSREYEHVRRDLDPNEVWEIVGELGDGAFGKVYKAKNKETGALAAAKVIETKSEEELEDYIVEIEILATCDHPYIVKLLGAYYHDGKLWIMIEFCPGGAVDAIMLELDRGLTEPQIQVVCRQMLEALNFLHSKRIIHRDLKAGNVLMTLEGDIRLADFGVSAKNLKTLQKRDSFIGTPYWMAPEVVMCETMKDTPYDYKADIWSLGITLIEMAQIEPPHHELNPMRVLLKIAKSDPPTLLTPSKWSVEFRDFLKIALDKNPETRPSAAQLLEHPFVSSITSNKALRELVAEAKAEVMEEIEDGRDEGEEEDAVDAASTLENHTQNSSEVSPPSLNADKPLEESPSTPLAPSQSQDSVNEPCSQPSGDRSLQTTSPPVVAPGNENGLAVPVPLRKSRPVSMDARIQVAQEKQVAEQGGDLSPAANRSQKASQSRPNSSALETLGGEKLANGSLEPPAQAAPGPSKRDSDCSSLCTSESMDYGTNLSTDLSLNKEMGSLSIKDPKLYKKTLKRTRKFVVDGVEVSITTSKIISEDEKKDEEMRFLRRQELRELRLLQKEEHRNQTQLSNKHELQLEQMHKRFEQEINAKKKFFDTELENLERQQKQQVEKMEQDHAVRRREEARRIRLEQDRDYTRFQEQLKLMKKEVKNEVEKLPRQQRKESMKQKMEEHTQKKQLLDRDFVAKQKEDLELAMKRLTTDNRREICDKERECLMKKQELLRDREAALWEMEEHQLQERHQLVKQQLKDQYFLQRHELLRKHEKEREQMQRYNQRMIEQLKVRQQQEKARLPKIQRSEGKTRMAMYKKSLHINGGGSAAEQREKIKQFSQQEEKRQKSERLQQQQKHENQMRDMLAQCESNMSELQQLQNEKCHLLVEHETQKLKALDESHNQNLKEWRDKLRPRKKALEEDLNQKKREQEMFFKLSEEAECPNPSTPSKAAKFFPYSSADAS
Mitogen-activated protein kinase 13 (Homo sapiens), sequence (O15264 whole entry, the tested form may be a part): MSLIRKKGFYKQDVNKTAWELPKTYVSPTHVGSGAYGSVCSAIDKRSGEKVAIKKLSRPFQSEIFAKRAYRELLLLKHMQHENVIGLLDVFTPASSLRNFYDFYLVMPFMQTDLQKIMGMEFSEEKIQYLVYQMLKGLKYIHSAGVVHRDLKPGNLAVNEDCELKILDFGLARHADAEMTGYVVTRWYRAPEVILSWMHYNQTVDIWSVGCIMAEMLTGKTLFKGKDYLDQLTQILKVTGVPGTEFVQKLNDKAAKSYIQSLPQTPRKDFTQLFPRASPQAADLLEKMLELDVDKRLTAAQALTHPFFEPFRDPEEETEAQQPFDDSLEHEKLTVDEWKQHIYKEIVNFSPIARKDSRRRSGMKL
Serine/threonine-protein kinase 26 (Homo sapiens), sequence (Q9P289 2-416 limits assumed): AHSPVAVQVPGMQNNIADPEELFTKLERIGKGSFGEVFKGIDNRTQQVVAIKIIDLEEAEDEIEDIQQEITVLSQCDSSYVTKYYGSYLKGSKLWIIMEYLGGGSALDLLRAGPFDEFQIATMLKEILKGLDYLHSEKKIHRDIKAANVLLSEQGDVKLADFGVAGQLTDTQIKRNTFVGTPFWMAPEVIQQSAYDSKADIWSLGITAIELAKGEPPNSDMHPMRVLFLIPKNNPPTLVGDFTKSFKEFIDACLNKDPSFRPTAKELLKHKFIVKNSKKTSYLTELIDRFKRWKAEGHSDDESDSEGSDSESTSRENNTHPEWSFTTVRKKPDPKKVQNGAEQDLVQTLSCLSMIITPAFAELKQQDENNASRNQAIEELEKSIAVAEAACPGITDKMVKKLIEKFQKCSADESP
Serine/threonine-protein kinase pim-2 (Homo sapiens), sequence (Q9P1W9 whole entry, looked up, the tested form may be a part): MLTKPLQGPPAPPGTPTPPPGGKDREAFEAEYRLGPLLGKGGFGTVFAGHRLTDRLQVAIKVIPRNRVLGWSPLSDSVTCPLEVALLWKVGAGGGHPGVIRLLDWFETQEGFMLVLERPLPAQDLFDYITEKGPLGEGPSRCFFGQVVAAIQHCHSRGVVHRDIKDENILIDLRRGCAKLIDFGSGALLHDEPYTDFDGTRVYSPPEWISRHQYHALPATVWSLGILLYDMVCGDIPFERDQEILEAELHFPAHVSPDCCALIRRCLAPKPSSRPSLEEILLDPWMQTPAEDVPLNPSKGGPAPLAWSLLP
Serine/threonine-protein kinase RIO3 (Homo sapiens), sequence (O14730 whole entry, the tested form may be a part): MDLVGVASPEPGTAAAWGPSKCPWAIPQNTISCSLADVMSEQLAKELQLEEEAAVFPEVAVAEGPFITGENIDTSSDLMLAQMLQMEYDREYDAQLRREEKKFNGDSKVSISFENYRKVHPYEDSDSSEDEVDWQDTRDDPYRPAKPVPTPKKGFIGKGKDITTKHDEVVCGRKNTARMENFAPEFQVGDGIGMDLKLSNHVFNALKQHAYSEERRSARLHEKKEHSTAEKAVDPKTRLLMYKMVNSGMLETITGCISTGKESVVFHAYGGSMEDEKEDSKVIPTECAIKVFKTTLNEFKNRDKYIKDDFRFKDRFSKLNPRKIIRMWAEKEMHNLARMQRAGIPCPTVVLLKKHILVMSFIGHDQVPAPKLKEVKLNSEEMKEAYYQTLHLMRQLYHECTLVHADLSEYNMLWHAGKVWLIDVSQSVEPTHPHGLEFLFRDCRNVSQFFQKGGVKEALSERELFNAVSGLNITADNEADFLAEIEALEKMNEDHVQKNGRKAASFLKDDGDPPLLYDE
Aurora kinase B (Homo sapiens), sequence (Q96GD4 whole entry, the tested form may be a part): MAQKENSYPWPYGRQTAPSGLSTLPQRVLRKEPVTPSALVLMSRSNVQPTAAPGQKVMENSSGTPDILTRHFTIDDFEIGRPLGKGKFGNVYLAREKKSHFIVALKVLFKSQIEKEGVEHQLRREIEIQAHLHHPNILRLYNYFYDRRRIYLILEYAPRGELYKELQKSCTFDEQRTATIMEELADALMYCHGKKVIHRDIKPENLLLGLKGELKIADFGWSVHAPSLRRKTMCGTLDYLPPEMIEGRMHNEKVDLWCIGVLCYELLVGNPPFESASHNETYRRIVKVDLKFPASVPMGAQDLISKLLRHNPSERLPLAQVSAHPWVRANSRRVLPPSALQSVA
Serine/threonine-protein kinase 17A (Homo sapiens), sequence (Q9UEE5 whole entry, the tested form may be a part): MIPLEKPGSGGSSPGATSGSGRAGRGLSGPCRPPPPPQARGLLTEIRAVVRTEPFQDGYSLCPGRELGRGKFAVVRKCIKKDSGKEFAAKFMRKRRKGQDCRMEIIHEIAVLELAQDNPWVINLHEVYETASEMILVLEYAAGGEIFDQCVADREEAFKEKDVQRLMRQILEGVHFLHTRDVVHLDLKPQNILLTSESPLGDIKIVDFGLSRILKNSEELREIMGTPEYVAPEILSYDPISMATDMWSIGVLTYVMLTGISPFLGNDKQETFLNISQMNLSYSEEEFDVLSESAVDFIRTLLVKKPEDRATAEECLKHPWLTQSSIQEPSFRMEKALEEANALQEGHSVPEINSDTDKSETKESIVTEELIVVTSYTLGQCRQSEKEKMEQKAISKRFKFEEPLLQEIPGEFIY

For COCCN[C@H]1CC[C@H](Nc2cc(-c3csc(NCC4(C#N)CCOCC4)n3)c(Cl)cn2)CC1, the Activity (MV4-11) was “Dose-dependent effect”, the Activity (Homo sapiens [1]) was “inactive” and the Vd [2] was 18.2 L/kg. It also gave an Activity [3] of 86%, an Activity [4] of 100% and an Activity [5] of 91%. It also gave an Activity [6] of 89%, an Activity [7] of 100% and an Activity [8] of 83%. For the same molecule, the Activity [9] was 90%, the Activity [10] was 100% and the Activity [11] was 100%. The Activity [12] was 96%, the Activity [13] was 97% and the Activity [14] was 100%. The Activity [15] was 53%, the Activity [16] was 99% and the Activity [17] was 95%. For the same molecule, the Activity [18] was 36%, the Activity [19] was 89% and the Ratio IC50 (Homo sapiens [20]) was over 1000.

Source: ChEMBL document CHEMBL4261600 (Eur J Med Chem, 2018)
